Test results taken from ChEMBL document CHEMBL4152223 (Eur J Med Chem, 2018).
Values after ≈ are worked out from the molar mass of the structure shown.

Key:
[1] = tested on: Mycobacterium tuberculosis; assay: Antimycobacterial activity against Mycobacterium tuberculosis H37Rv after 14 days; format: functional; conditions: 336 h
[2] = tested on: Mycobacterium tuberculosis; assay: Antimycobacterial activity against Mycobacterium tuberculosis H37Rv after 21 days; format: functional; conditions: 504 h
Mycobacterium avium [3] = assay: Antimycobacterial activity against INH/RIF/OFX resistant Mycobacterium avium 330/88 after 14 days; format: functional; conditions: 330/88, 336 h
Mycobacterium avium [4] = assay: Antimycobacterial activity against INH/RIF/OFX resistant Mycobacterium avium 330/88 after 21 days; format: functional; conditions: 330/88, 504 h
Mycobacterium kansasii [5] = assay: Antimycobacterial activity against Mycobacterium kansasii 235/80 after 7 days; format: functional; conditions: 235/80, 168 h
Mycobacterium kansasii [6] = assay: Antimycobacterial activity against Mycobacterium kansasii 235/80 after 14 days; format: functional; conditions: 235/80, 336 h
Mycobacterium kansasii [7] = assay: Antimycobacterial activity against Mycobacterium kansasii 235/80 after 21 days; format: functional; conditions: 235/80, 504 h
Mycobacterium kansasii [8] = assay: Antimycobacterial activity against Mycobacterium kansasii 6509/96 after 7 days; format: functional; conditions: 6509/96, 168 h
Mycobacterium kansasii [9] = assay: Antimycobacterial activity against Mycobacterium kansasii 6509/96 after 14 days; format: functional; conditions: 6509/96, 336 h
Mycobacterium kansasii [10] = assay: Antimycobacterial activity against Mycobacterium kansasii 6509/96 after 21 days; format: functional; conditions: 6509/96, 504 h
HepG2 = assay: Cytotoxicity against human HepG2 cells assessed as reduction in cell viability by MTS assay; format: cell-based
In short: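 HepG2 human hepatocellular carcinoma cells (passage 2-4) were cultured in Eagle's MEM with 10% FBS, 1% L-glutamine and non-essential amino acids. Compounds were dissolved in DMSO and tested in triplicate at eight concentrations. Viability was read by colorimetric MTS tetrazolium reduction. Controls were 100% viability and 0% viability (10% DMSO). IC50 is the concentration reducing viability to 50% of control.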

[11] = Selectivity index, ratio of IC50 for human HepG2 cells to MIC for Mycobacterium tuberculosis H37Rv after 14 days; format: toxicity; conditions: read-out: Selectivity Index
In short: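 SI is calculated as HepG2 IC50 divided by MIC. HepG2 cells (passage 2-4) were grown in EMEM with 10% FBS, L-glutamine and non-essential amino acids. Compounds in DMSO were tested in triplicate at eight concentrations, and viability was read by MTS tetrazolium reduction. IC50 is the concentration reducing viability to 50% of control. 10% DMSO served as the 0% viability control.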

SMILES | MIC [1] | MIC [2] | MIC (Mycobacterium avium [3]) | MIC (Mycobacterium avium [4]) | MIC (Mycobacterium kansasii [5]) | MIC (Mycobacterium kansasii [6]) | MIC (Mycobacterium kansasii [7]) | MIC (Mycobacterium kansasii [8]) | MIC (Mycobacterium kansasii [9]) | MIC (Mycobacterium kansasii [10]) | IC50 (HepG2) | selectivity ratio at 336 h [11]
CCCCCCCCCCCCNC(=O)NNC(=O)c1ccncc1 | 32 µM (≈ 11.2 µg/mL) | 32 µM (≈ 11.2 µg/mL) | 32 µM (≈ 11.2 µg/mL) | 62.5 µM (≈ 21.8 µg/mL) | 32 µM (≈ 11.2 µg/mL) | 62.5 µM (≈ 21.8 µg/mL) | 125 µM (≈ 43.6 µg/mL) | 62.5 µM (≈ 21.8 µg/mL) | 62.5 µM (≈ 21.8 µg/mL) | 62.5 µM (≈ 21.8 µg/mL) | > 50 µM | 
CCCCCCNC(=O)NNC(=O)c1ccncc1 | 32 µM (≈ 8.46 µg/mL) | 32 µM (≈ 8.46 µg/mL) | 500 µM (≈ 132 µg/mL) | 500 µM (≈ 132 µg/mL) | 250 µM (≈ 66.1 µg/mL) | 250 µM (≈ 66.1 µg/mL) | 250 µM (≈ 66.1 µg/mL) | 250 µM (≈ 66.1 µg/mL) | 500 µM (≈ 132 µg/mL) | 500 µM (≈ 132 µg/mL) | > 1000 µM | > 31.3
CCCCCCCCCNC(=O)NNC(=O)c1ccncc1 | 62.5 µM (≈ 19.2 µg/mL) | 125 µM (≈ 38.3 µg/mL) | 250 µM (≈ 76.6 µg/mL) | 250 µM (≈ 76.6 µg/mL) | 32 µM (≈ 9.81 µg/mL) | 62.5 µM (≈ 19.2 µg/mL) | 125 µM (≈ 38.3 µg/mL) | 62.5 µM (≈ 19.2 µg/mL) | 125 µM (≈ 38.3 µg/mL) | 125 µM (≈ 38.3 µg/mL) | > 250 µM | 
CCCNc1nnc(-c2ccncc2)o1 | 500 µM (≈ 102 µg/mL) | 500 µM (≈ 102 µg/mL) | > 1000 µM | > 1000 µM | 500 µM (≈ 102 µg/mL) | 1000 µM (≈ 204 µg/mL) | 1000 µM (≈ 204 µg/mL) | 1000 µM (≈ 204 µg/mL) | 1000 µM (≈ 204 µg/mL) | 1000 µM (≈ 204 µg/mL) |  | 
CCNc1nnc(-c2ccncc2)o1 | > 1000 µM | > 1000 µM | > 1000 µM | > 1000 µM | 1000 µM (≈ 190 µg/mL) | > 1000 µM | > 1000 µM | 1000 µM (≈ 190 µg/mL) | > 1000 µM | > 1000 µM |  | 
CCCCCCCCCCCCCCCNC(=O)NNC(=O)c1ccncc1 | 32 µM (≈ 12.5 µg/mL) | 62.5 µM (≈ 24.4 µg/mL) | 125 µM (≈ 48.8 µg/mL) | 125 µM (≈ 48.8 µg/mL) | 32 µM (≈ 12.5 µg/mL) | 62.5 µM (≈ 24.4 µg/mL) | 62.5 µM (≈ 24.4 µg/mL) | 62.5 µM (≈ 24.4 µg/mL) | 62.5 µM (≈ 24.4 µg/mL) | 125 µM (≈ 48.8 µg/mL) | > 75 µM | 
CCCCCCCCCCCCCCNC(=O)NNC(=O)c1ccncc1 | 32 µM (≈ 12 µg/mL) | 62.5 µM (≈ 23.5 µg/mL) | 125 µM (≈ 47.1 µg/mL) | 125 µM (≈ 47.1 µg/mL) | 32 µM (≈ 12 µg/mL) | 62.5 µM (≈ 23.5 µg/mL) | 62.5 µM (≈ 23.5 µg/mL) | 32 µM (≈ 12 µg/mL) | 62.5 µM (≈ 23.5 µg/mL) | 62.5 µM (≈ 23.5 µg/mL) | > 50 µM | 
CCCCCCCCCCCCCCNc1nnc(-c2ccncc2)o1 | 250 µM (≈ 89.6 µg/mL) | 250 µM (≈ 89.6 µg/mL) | 250 µM (≈ 89.6 µg/mL) | 250 µM (≈ 89.6 µg/mL) | 250 µM (≈ 89.6 µg/mL) | 250 µM (≈ 89.6 µg/mL) | 250 µM (≈ 89.6 µg/mL) | 250 µM (≈ 89.6 µg/mL) | 250 µM (≈ 89.6 µg/mL) | 250 µM (≈ 89.6 µg/mL) |  | 
CNc1nnc(-c2ccncc2)o1 | 500 µM (≈ 88.1 µg/mL) | 500 µM (≈ 88.1 µg/mL) | > 1000 µM | > 1000 µM | 500 µM (≈ 88.1 µg/mL) | 1000 µM (≈ 176 µg/mL) | > 1000 µM | 1000 µM (≈ 176 µg/mL) | 1000 µM (≈ 176 µg/mL) | 1000 µM (≈ 176 µg/mL) |  | 
CCCCCCNc1nnc(-c2ccncc2)o1 | 250 µM (≈ 61.6 µg/mL) | 250 µM (≈ 61.6 µg/mL) | 500 µM (≈ 123 µg/mL) | 500 µM (≈ 123 µg/mL) | 250 µM (≈ 61.6 µg/mL) | 500 µM (≈ 123 µg/mL) | 500 µM (≈ 123 µg/mL) | 125 µM (≈ 30.8 µg/mL) | 250 µM (≈ 61.6 µg/mL) | 500 µM (≈ 123 µg/mL) |  | 
CCCCCCCCNc1nnc(-c2ccncc2)o1 | 62.5 µM (≈ 17.1 µg/mL) | 62.5 µM (≈ 17.1 µg/mL) | 62.5 µM (≈ 17.1 µg/mL) | 125 µM (≈ 34.3 µg/mL) | 62.5 µM (≈ 17.1 µg/mL) | 125 µM (≈ 34.3 µg/mL) | 125 µM (≈ 34.3 µg/mL) | 62.5 µM (≈ 17.1 µg/mL) | 125 µM (≈ 34.3 µg/mL) | 125 µM (≈ 34.3 µg/mL) |  | 
CCCCCCCCCCNc1nnc(-c2ccncc2)o1 | 16 µM (≈ 4.84 µg/mL) | 16 µM (≈ 4.84 µg/mL) | 32 µM (≈ 9.68 µg/mL) | 62.5 µM (≈ 18.9 µg/mL) | 8 µM (≈ 2.42 µg/mL) | 16 µM (≈ 4.84 µg/mL) | 16 µM (≈ 4.84 µg/mL) | 16 µM (≈ 4.84 µg/mL) | 16 µM (≈ 4.84 µg/mL) | 16 µM (≈ 4.84 µg/mL) | > 50 µM | 
CCCCCCCCCCCCCNC(=O)NNC(=O)c1ccncc1 | 32 µM (≈ 11.6 µg/mL) | 62.5 µM (≈ 22.7 µg/mL) | 125 µM (≈ 45.3 µg/mL) | 125 µM (≈ 45.3 µg/mL) | 16 µM (≈ 5.8 µg/mL) | 32 µM (≈ 11.6 µg/mL) | 62.5 µM (≈ 22.7 µg/mL) | 32 µM (≈ 11.6 µg/mL) | 62.5 µM (≈ 22.7 µg/mL) | 62.5 µM (≈ 22.7 µg/mL) | > 100 µM | 
CCCCNC(=O)NNC(=O)c1ccncc1 | 8 µM (≈ 1.89 µg/mL) | 8 µM (≈ 1.89 µg/mL) | > 1000 µM | > 1000 µM | 500 µM (≈ 118 µg/mL) | 1000 µM (≈ 236 µg/mL) | 1000 µM (≈ 236 µg/mL) | 250 µM (≈ 59.1 µg/mL) | 250 µM (≈ 59.1 µg/mL) | 500 µM (≈ 118 µg/mL) | > 3000 µM | > 375
